Laboratory results from ChEMBL document CHEMBL1130393, “Antitumor agents. 178. Synthesis and biological evaluation of substituted 2-aryl-1,8-naphthyridin-4(1H)-ones as antitumor agents that inhibit tubulin polymerization” (J Med Chem, 1997).

Legend:
Tubulin = Tubulin (Bos taurus, UniProt Q6B856+Q862L2+Q862F3); experiment: Inhibition of tubulin polymerization; type: functional
Tumor Cell line [1] = experiment: In vitro antitumor activity against NCI 's human tumor cell lines; type: functional; details: read-out: Average log GI50 (converted)
In short: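 NCI in vitro screen of 60 human tumor cell lines. […] The value is calculated from all cell lines tested.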

CAKI-1 = experiment: In vitro antitumor activity against CAKI-1 tumor cell lines; type: functional; details: Homo sapiens
HL-60 = experiment: In vitro antitumor activity against HL-60(TB) tumor cell lines; type: functional; details: Homo sapiens
MDA-N = experiment: In vitro antitumor activity against MDA-N tumor cell lines; type: functional; details: Homo sapiens
NCI-H460 = experiment: In vitro antitumor activity against NCI-H460 tumor cell lines; type: functional; details: Homo sapiens
MDA-MB-435 = experiment: In vitro antitumor activity against MDA-MB-435 NCI 's human tumor cell lines; type: functional
SF-295 = experiment: In vitro antitumor activity against SF-295 tumor cell lines; type: functional; details: Homo sapiens
SK-MEL-5 = experiment: In vitro antitumor activity against SK-MEL-5 tumor cell lines; type: functional; details: Homo sapiens
OVCAR-3 = experiment: In vitro antitumor activity against OVCAR-3 tumor cell lines; type: functional; details: Homo sapiens
HCT-116 = experiment: In vitro antitumor activity against HCT116 tumor cell lines; type: functional; details: Homo sapiens
PC-3 = experiment: In vitro antitumor activity against PC-3 tumor cell lines; type: functional; details: Homo sapiens
U-251 = experiment: In vitro antitumor activity against U-251 tumor cell lines; type: functional; details: Homo sapiens
Tubulin (Bos taurus) = Tubulin (Bos taurus) (UniProt Q6B856+Q862L2+Q862F3); experiment: Inhibition of radiolabeled colchicine binding to tubulin; type: protein assay; parameters: concentration or dose not given beside the values; details: concentration not given here
In short: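 Measured by DEAE-cellulose filter binding. The 0.1 mL mixture held bovine brain tubulin 1.0 µM, 1.0 M monosodium glutamate (pH 6.6), 1 mM MgCl2, 0.1 mM GTP, 5.0 µM [3H]colchicine, 5% DMSO and inhibitor at 5.0 µM. It was incubated 20 min at 37 °C, filtered through two DEAE-cellulose papers, washed with water and counted by liquid scintillation.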

Leukemic tumor cell line = experiment: log molar concentration required to cause total growth inhibition of leukemic tumor cell lines; type: functional; details: Homo sapiens, read-out: Log TGI (converted)
In short: (§1)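 TGI from the NCI 60 human tumor cell line in vitro screen: log of the molar drug concentration causing total growth inhibition, reported for the named cell panel.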

[2] = test system: Panel CNS (Carcinoma cell lines); experiment: log molar concentration required to cause total growth inhibition of CNS cancer cell lines; type: functional; details: Homo sapiens, read-out: Log TGI (converted); in short: as §1
[3] = test system: Panel renal (Carcinoma cell lines); experiment: log molar concentration required to cause total growth inhibition of renal tumor cell lines; type: functional; details: Homo sapiens, read-out: Log TGI (converted); in short: as §1
[4] = test system: Panel prostate (Carcinoma cell lines); experiment: log molar concentration required to cause total growth inhibition of prostate tumor cell lines; type: functional; details: Homo sapiens, read-out: Log TGI (converted); in short: as §1
NSCLC = experiment: log molar concentration required to cause total growth inhibition of non-small cell lung tumor cell lines; type: functional; details: Homo sapiens, read-out: Log TGI (converted); in short: as §1
Tumor Cell line [5] = experiment: log molar concentration required to cause total growth inhibition of NCI 's human tumor cell lines; type: functional; details: read-out: Log TGI (converted)
In short: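 NCI 60 human tumor cell line in vitro screen. TGI is the log molar concentration giving total growth inhibition, calculated from all cell lines tested.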

[6] = test system: Panel breast (Carcinoma cell lines); experiment: log molar concentration required to cause total growth inhibition of breast tumor cell lines; type: functional; details: Homo sapiens, read-out: Log TGI (converted); in short: as §1
[7] = test system: Panel ovarian (Carcinoma cell lines); experiment: log molar concentration required to cause total growth inhibition of ovarian tumor cell lines; type: functional; details: Homo sapiens, read-out: Log TGI (converted); in short: as §1
[8] = test system: Panel colon (Carcinoma cell lines); experiment: log molar concentration required to cause total growth inhibition of colon tumor cell lines; type: functional; details: Homo sapiens, read-out: Log TGI (converted); in short: as §1
Melanoma tumor cell line = experiment: log molar concentration required to cause total growth inhibition of melanomic tumor cell lines; type: functional; details: Homo sapiens, read-out: Log TGI (converted); in short: as §1

Structure (SMILES)	IC50 (Tubulin) [nM]	GI50 (Tumor Cell line [1]) [nM]	GI50 (CAKI-1) [nM]	GI50 (HL-60) [nM]	GI50 (MDA-N) [nM]	GI50 (NCI-H460) [nM]	GI50 (MDA-MB-435) [nM]	GI50 (SF-295) [nM]	GI50 (SK-MEL-5) [nM]	GI50 (OVCAR-3) [nM]	GI50 (HCT-116) [nM]	GI50 (PC-3) [nM]	GI50 (U-251) [nM]	inhibition (Tubulin (Bos taurus)) [%]	other results
Cc1cccc(-c2cc(O)c3cc(C)cnc3n2)c1	1500	646	437	174	< 10	389	< 10	417	288	251	407	309	170		
Cc1cccc(-c2cc(O)c3c(C)cc(C)nc3n2)c1	2300	38000	56200	12900	20900	44700	20000	64600	34700	30200	17800	31600	53700		
Cc1cnc2nc(-c3ccc4ccccc4c3)cc(O)c2c1	2100	741	617	141	132	398	105	550	363	355	468	407	468		
Cc1cnc2nc(-c3cccc4ccccc34)cc(O)c2c1	550	19.1	< 10	< 10	< 10	< 10	< 10	< 10	< 10	< 10	< 10	< 10	< 10	46	
Cc1cc(C)c2c(O)cc(-c3ccc4ccccc4c3)nc2n1	> 40000	13500	51300	3470	3240	13200	2950	14800	2190	20000	12600	5500	15800		
Cc1ccc2c(=O)cc(-c3cccc(F)c3)[nH]c2n1	530	42.7	45.7	22.4	14.4	33.1	12.3	28.8	22.4	19.5	28.2	34.7	38	41	TGI (Leukemic tumor cell line): 2750 nM; TGI [2]: 2240 nM; TGI [3]: 64600 nM; TGI [4]: 1580 nM; TGI (NSCLC): 5750 nM; TGI (Tumor Cell line [5]): 4680 nM; TGI [6]: 575 nM; TGI [7]: 10200 nM; TGI [8]: 550 nM; TGI (Melanoma tumor cell line): 24000 nM
Cc1ccc2c(O)cc(-c3cccc(Cl)c3)nc2n1	890	170	41.7	28.8	> 100000	41.7	< 10	22.9	31.6	< 10	25.7	> 100000	64.6	38	TGI (Leukemic tumor cell line): > 100000 nM; TGI [2]: 1950 nM; TGI [3]: > 100000 nM; TGI [4]: > 100000 nM; TGI (NSCLC): 24500 nM; TGI (Tumor Cell line [5]): 21400 nM; TGI [6]: 3800 nM; TGI [7]: 10500 nM; TGI [8]: 3090 nM; TGI (Melanoma tumor cell line): 69200 nM
Cc1cccc(-c2cc(O)c3ccc(C)nc3n2)c1	1900	97.7	427	26.9	31.6	17.8	32.4	60.3	126	490	120	138	200		
Oc1cc(-c2cccc3ccccc23)nc2ncccc12	1100	35.5	15.1	< 10	< 10	38.9	< 10	< 10	< 10	< 10	< 10	17.8	10.2		
Oc1cc(-c2ccc3ccccc3c2)nc2ncc(Cl)cc12	2500	5750	7590	1780	1550	4070	851	5500	2950	2630	3980	3090	4790		
Cc1cc(C)c2c(O)cc(-c3cccc(F)c3)nc2n1	740	85.1	35.5	37.1	12.9	53.7	< 10	33.1	37.1	18.2	< 10	61.7	64.6	29	TGI (Leukemic tumor cell line): 2450 nM; TGI [2]: 9770 nM; TGI [3]: 49000 nM; TGI [4]: 49000 nM; TGI (NSCLC): 2510 nM; TGI (Tumor Cell line [5]): 5620 nM; TGI [6]: 1000 nM; TGI [7]: 5500 nM; TGI [8]: 1170 nM; TGI (Melanoma tumor cell line): 13800 nM
Cc1ccnc2nc(-c3ccc4ccccc4c3)cc(O)c12	1800	1200	2400	204	204	1050	204	1480	437	1290	427	1380	646		
Cc1ccc2c(O)cc(-c3ccc4ccccc4c3)nc2n1	5100	4570	5370	1780	1950	3800	1580	3800	3310	3630	3980	2630	4570		
Cc1ccc2c(O)cc(-c3cccc4ccccc34)nc2n1	660	66.1	6030	< 10	< 10	17.4	< 10	24	13.8	< 10	< 10	30.2	15.5	40	
Cc1cc(C)c2c(O)cc(-c3cccc(Cl)c3)nc2n1	770	347	204	74.1	19.1	224	13.2	47.9	117	170	170	27.5	295	22	TGI (Leukemic tumor cell line): 81300 nM; TGI [2]: 5010 nM; TGI [3]: 58900 nM; TGI [4]: 3090 nM; TGI (NSCLC): > 100000 nM; TGI (Tumor Cell line [5]): 26300 nM; TGI [6]: 1230 nM; TGI [7]: 30200 nM; TGI [8]: 28800 nM; TGI (Melanoma tumor cell line): 72400 nM
Oc1cc(-c2ccc3ccccc3c2)nc2ncccc12	14000	8130	5620	1820	1660	3800	1780	9120	3470	8320	3800	10500	4370		
Cc1cc(C)c2c(O)cc(-c3cccc4ccccc34)nc2n1	780	1050	9550	245	234	631	191	589	468	347	380	759	372	15	
Cc1cccc(-c2cc(O)c3c(C)ccnc3n2)c1	1800	57.5	53.7	18.2	11	36.3	< 10	30.2	33.9	22.4	46.8	33.1	53.7		
Cc1ccnc2nc(-c3cccc4ccccc34)cc(O)c12	930	35.5	12	< 10	< 10	< 10	< 10	10.7	< 10	< 10	< 10	19.9	< 10	37	
